Converted amounts (≈) assume the structure as drawn. The source made the active and inactive calls. The rule behind the calls is not given here.
Key:
[1] = tested on: Staphylococcus aureus; test: Antimicrobial activity against exponential-phase methicillin-sensitive Staphylococcus aureus ATCC 29213 grown on nutrient-depleted CAMHB medium assessed as membrane depolarization after 30 mins using DiSC3(5) dye based fluorescence spectrophotometry; assay type: functional, organism-based
[2] = tested on: Staphylococcus aureus; test: Antimicrobial activity against stationary-phase methicillin-sensitive Staphylococcus aureus ATCC 29213 grown on nutrient-depleted CAMHB medium assessed as membrane depolarization after 30 mins using DiSC3(5) dye based fluorescence spectrophotometry; assay type: functional, organism-based
[3] = tested on: Staphylococcus aureus; test: Bactericidal activity against methicillin-sensitive Staphylococcus aureus assessed as log reduction in bacterial load within 15 to 120 mins; assay type: functional
[4] = tested on: Staphylococcus aureus; test: Bactericidal activity against stationary-phase methicillin-sensitive Staphylococcus aureus ATCC 29213 grown on nutrient-depleted CAMHB medium assessed as log reduction in bacterial count at 0.5 ug/ml after 24 hrs by time kill analysis; assay type: functional
[5] = tested on: Staphylococcus aureus; test: Bactericidal activity against exponential-phase methicillin-sensitive Staphylococcus aureus ATCC 29213 grown on nutrient-depleted CAMHB medium at 0.5 ug/ml after 24 hrs by time kill analysis; assay type: functional, organism-based
[6] = tested on: Staphylococcus aureus; test: Bactericidal activity against exponential-phase methicillin-sensitive Staphylococcus aureus ATCC 29213 grown on nutrient-depleted CAMHB medium at 16 ug/ml after 24 hrs by time kill analysis; assay type: functional, organism-based
[7] = tested on: Staphylococcus aureus; test: Bactericidal activity against exponential-phase methicillin-sensitive Staphylococcus aureus ATCC 29213 grown on nutrient-depleted CAMHB medium at 4 ug/ml after 24 hrs by time kill analysis; assay type: functional, organism-based
[8] = tested on: Staphylococcus aureus; test: Bactericidal activity against stationary-phase methicillin-resistant Staphylococcus aureus ATCC 33591 grown on nutrient-depleted CAMHB medium after 24 hrs by time kill analysis; assay type: functional, organism-based
In short: (§1)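 Overnight stationary-phase cultures inoculated at ~10^7 CFU/ml into strain-matched spent CAMHB (pH 7.0, filter-sterilized). Oritavancin was kept at 0.002% polysorbate 80; daptomycin wells had 50 μg/ml CaCl2. Incubation at 37°C, 225 rpm. Samples were charcoal-quenched (25 mg/ml) before plating; points are means of duplicates. Bactericidal means ≥3-log drop at 24 h versus inoculum. ≥3 repeats.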

[9] = tested on: Staphylococcus aureus; test: Bactericidal activity against stationary-phase methicillin-resistant Staphylococcus aureus ATCC 33591 grown on nutrient-depleted CAMHB medium assessed as reduction in bacterial count at 0.5 ug/ml after 24 hrs by time kill analysis; assay type: functional; in short: as §1
[10] = tested on: Staphylococcus aureus; test: Antimicrobial activity against stationary-phase methicillin-sensitive Staphylococcus aureus ATCC 29213 grown on nutrient-depleted CAMHB medium assessed as membrane permeability after 30 mins by propidium iodide staining-based fluorescence spectrophotometry; assay type: functional, organism-based
[11] = tested on: Staphylococcus aureus; test: Antimicrobial activity against exponential-phase methicillin-sensitive Staphylococcus aureus ATCC 29213 grown on nutrient-depleted CAMHB medium assessed as membrane permeability after 30 mins by propidium iodide staining-based fluorescence spectrophotometry; assay type: functional, organism-based
[12] = tested on: Staphylococcus aureus; test: Bactericidal activity against exponential-phase methicillin-sensitive Staphylococcus aureus ATCC 29213 assessed as log reduction in bacterial count at 16 ug/ml within 15 mins by time kill analysis; assay type: functional
In short: (§2)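 Short (2-h) time-kill of ATCC 29213 at OD600 0.005 (~10^6 CFU/ml) in 10 mM HEPES-Cl pH 7.5 with 50 μg/ml CaCl2. Exponential cells had 5 mM glucose and stationary cells none. Oritavancin was tested without polysorbate 80; viable counts were taken by serial dilution plating. Three repeats; one shown.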

[13] = tested on: Staphylococcus aureus; test: Bactericidal activity against exponential-phase methicillin-sensitive Staphylococcus aureus ATCC 29213 assessed as log reduction in bacterial count at 4 ug/ml within 2 hrs by time kill analysis; assay type: functional
[14] = tested on: Staphylococcus aureus; test: Bactericidal activity against stationary-phase methicillin-sensitive Staphylococcus aureus ATCC 29213 assessed as log reduction in bacterial count at 4 ug/ml within 2 hrs by time kill analysis; assay type: functional
[15] = tested on: Staphylococcus aureus; test: Bactericidal activity against stationary-phase methicillin-sensitive Staphylococcus aureus ATCC 29213 assessed as log reduction in bacterial count at 16 ug/ml within 2 hrs by time kill analysis; assay type: functional; in short: as §2
[16] = tested on: Staphylococcus aureus; test: Inhibition of cell division in stationary-phase methicillin-resistant Staphylococcus aureus ATCC 43300 assessed as absence of appearance of septal midline at 1 ug/ml by transmission electron microscopy; assay type: functional, organism-based
In short: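 Stationary-phase MRSA ATCC 43300 (5 × 10^7 CFU/ml) exposed for 3 h in nutrient-depleted CAMHB. Cells were fixed in 2.5% glutaraldehyde, post-fixed in 2% osmium tetroxide and en bloc stained with uranyl acetate. Samples were ethanol-dehydrated, embedded in LR White, thin-sectioned, and stained with uranyl acetate/lead citrate. Septa were viewed by TEM at 100 kV.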

[17] = tested on: Staphylococcus aureus; test: Antimicrobial activity against methicillin-sensitive Staphylococcus aureus ATCC 29213 planktonic cells by broth microdilution method; assay type: functional
In short: (§3)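 Planktonic MIC read in the MBEC system against cells shed from 24-h peg biofilms (grown in tryptic soy broth, 37°C, 150 rpm), after 24-h exposure to serially diluted drug in CAMHB without polysorbate 80. Ranges come from ≥3 independent experiments.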

[18] = tested on: Staphylococcus aureus; test: Antimicrobial activity against methicillin-resistant Staphylococcus aureus ATCC 33591 planktonic cells by broth microdilution method; assay type: functional; in short: as §3
[19] = tested on: Staphylococcus aureus; test: Antimicrobial activity against vancomycin-resistant Staphylococcus aureus isolate VRS5 planktonic cells by broth microdilution method; assay type: functional; in short: as §3
[20] = tested on: Staphylococcus aureus; test: Antimicrobial activity against methicillin-sensitive Staphylococcus aureus ATCC 29213 assessed as inhibition of bacterial biofilm formation after 1 hr by serial dilution method; assay type: functional
[21] = tested on: Staphylococcus aureus; test: Antimicrobial activity against methicillin-sensitive Staphylococcus aureus ATCC 29213 assessed as inhibition of biofilm formation after 24 hrs by serial dilution method; assay type: functional
In short: (§4)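 24-h biofilms grown on MBEC peg lids from 10^7 CFU/ml inocula in tryptic soy broth at 37°C, 150 rpm. After a saline wash, pegs were exposed for 24 h to serially diluted drug in CAMHB with no polysorbate 80. Pegs were washed, sonicated 5 min into CAMHB recovery plates and incubated 24 h; MBEC is the lowest sterilizing concentration. Ranges come from ≥3 independent experiments.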

[22] = tested on: Staphylococcus aureus; test: Antimicrobial activity against methicillin-resistant Staphylococcus aureus ATCC 33591 assessed as inhibition of biofilm formation after 24 hrs by serial dilution method; assay type: functional; in short: as §4
[23] = tested on: Staphylococcus aureus; test: Bactericidal activity against stationary-phase vancomycin-resistant Staphylococcus aureus isolate VRS5 after 24 hrs by time kill analysis; assay type: functional, organism-based; in short: as §1
[24] = tested on: Homo sapiens; test: fCmin in human at 200 […]; assay type: ADME, organism-based; details: in vivo
[25] = tested on: Staphylococcus aureus; test: Antimicrobial activity against 4.6 X 10^6 CFU/peg methicillin-susceptible Staphylococcus aureus ATCC 29213 planktonic cells by broth microdilution method
[26] = tested on: Staphylococcus aureus; test: Antimicrobial activity against 4.6 X 10^6 CFU/peg methicillin-susceptible Staphylococcus aureus ATCC 29213 assessed as inhibition of biofilm formation after 24 hrs by serial dilution method
[27] = tested on: Staphylococcus aureus; test: Bactericidal activity against stationary-phase vancomycin-resistant Staphylococcus aureus isolate VRS5 grown on nutrient-depleted CAMHB medium assessed as log reduction in bacterial count at 4 ug/ml after 24 hrs by time kill analysis

CN[C@H](CC(C)C)C(=O)N[C@H]1C(=O)N[C@@H](CC(N)=O)C(=O)N[C@H]2C(=O)N[C@H]3C(=O)N[C@H](C(=O)N[C@H](C(=O)O)c4cc(O)cc(O)c4-c4cc3ccc4O)[C@H](O[C@H]3C[C@](C)(N)[C@@H](O)[C@H](C)O3)c3ccc(c(Cl)c3)Oc3cc2cc(c3O[C@@H]2O[C@H](CO)[C@@H](O)[C@H](O)[C@H]2O[C@H]2C[C@](C)(NCc3ccc(-c4ccc(Cl)cc4)cc3)[C@@H](O)[C@H](C)O2)Oc2ccc(cc2Cl)[C@H]1O [ORITAVANCIN]
Activity [1]: Dose-dependent effect
Activity [2]: Dose-dependent effect
FC [3]: >=3
FC [4]: 2.9
Activity [5]: Active
Activity [6]: Active
Activity [7]: Active
Activity [8]: Dose-dependent effect
fold change (FC) [9]: 0.4
Activity [10]: Dose-dependent effect
Activity [11]: Dose-dependent effect
FC [12]: 3.2
FC [13]: 2.9
FC [14]: 0.9
FC [15]: 1.5
inhibition [16]: Active
MIC [17]: 2 µg/mL (≈ 1.12 µM)
MIC [18]: 0.5 µg/mL (≈ 0.279 µM)
MIC [19]: 2 µg/mL (≈ 1.12 µM)
MBEC [20]: 4 µg/mL
MBEC [21]: 2 µg/mL
MBEC [22]: 0.5 µg/mL
Activity [23]: Dose-dependent effect
fCmin [24]: 0.5 µg/mL
MIC [25]: 4 µg/mL (≈ 2.23 µM)
MBEC [26]: 8 µg/mL
FC [27]: 2.2

Reference: ChEMBL document CHEMBL1629656, “Oritavancin kills stationary-phase and biofilm Staphylococcus aureus cells in vitro” (Antimicrob Agents Chemother, 2009)
